Measured values as given in ChEMBL document CHEMBL4616666, “Discovery of SHP2-D26 as a First, Potent, and Effective PROTAC Degrader of SHP2 Protein” (J Med Chem, 2020).
Active and inactive are the calls of the source. No cut-off for these calls is given here.

Columns and labels:
[1] = molecular target: T1, von Hippel-Lindau disease tumor suppressor/Tyrosine-protein phosphatase non-receptor type 11 (Homo sapiens, UniProt Q06124+P40337); experiment: Protac activity at VHL1/SHP2 in human KYSE520 cells assessed as induction of SHP2 degradation at 0.1 uM measured after 3 hrs in presence of SHP2 inhibitor by Western blot analysis; format: cell-based
How it was run: (§1)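 KYSE520 cells in RPMI 1640 + 10% FBS were pretreated 1 h with VHL-1 ligand (10 μM), SHP2 inhibitor (10 μM), MLN4924 (0.5 μM) or MG132, then given degrader at 0.1 μM for 3 h. Cells were lysed in RIPA with protease/phosphatase inhibitors and run on 4–12% SDS–PAGE/PVDF Western blot for SHP2, with GAPDH as loading control.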
Target sequence in this assay (P40337 whole entry partner, one chain of several): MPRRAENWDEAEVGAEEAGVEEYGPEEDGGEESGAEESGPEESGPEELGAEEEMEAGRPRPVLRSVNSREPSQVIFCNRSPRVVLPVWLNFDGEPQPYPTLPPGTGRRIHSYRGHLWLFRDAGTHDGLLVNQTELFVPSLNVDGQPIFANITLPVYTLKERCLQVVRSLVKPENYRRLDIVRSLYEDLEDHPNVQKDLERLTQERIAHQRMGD

[2] = molecular target: T1, von Hippel-Lindau disease tumor suppressor/Tyrosine-protein phosphatase non-receptor type 11; experiment: Protac activity at VHL1/SHP2 in human MV4-11 cells assessed as reduction in ERK phosphorylation at 100 nM measured after 48 hrs by Western blot analysis relative to control; format: cell-based; parameters: scale not given: the % may be the effect or the level left
Target sequence in this assay (P40337 whole entry partner, one chain of several): as above

[3] = molecular target: T1, von Hippel-Lindau disease tumor suppressor/Tyrosine-protein phosphatase non-receptor type 11; experiment: Protac activity at VHL1/SHP2 in human KYSE520 cells assessed as induction of SHP2 degradation at 0.1 uM measured after 3 hrs in presence of VHL-1 ligand by Western blot analysis; format: cell-based; how it was run: as §1
Target sequence in this assay (P40337 whole entry partner, one chain of several): as above

[4] = molecular target: T1, von Hippel-Lindau disease tumor suppressor/Tyrosine-protein phosphatase non-receptor type 11; experiment: Protac activity at VHL1/SHP2 in human KYSE520 cells assessed as induction of SHP2 degradation at 100 nM measured within 4 hrs by Western blot analysis; format: cell-based
How it was run: (§2)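 Kinetics: cells were seeded overnight in 6-well plates, then given degrader at 100 nM for 2, 4, 8, 12 and 24 h. Harvested cells were lysed in RIPA with protease/phosphatase inhibitors and SHP2 was read by Western blot against GAPDH loading control. KYSE520 were grown in RPMI 1640 and MV4;11 in IMDM, both with 10% FBS.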
Target sequence in this assay (P40337 whole entry partner, one chain of several): as above

[5] = molecular target: T1, von Hippel-Lindau disease tumor suppressor/Tyrosine-protein phosphatase non-receptor type 11; experiment: Protac activity at VHL1/SHP2 in human KYSE520 cells assessed as induction of SHP2 degradation at 100 nM measured after 8 hrs by Western blot analysis relative to control; format: cell-based; how it was run: as §2
Target sequence in this assay (P40337 whole entry partner, one chain of several): as above

MV4-11 [6] = experiment: Growth inhibition of human MV4-11 cells measured after 4 days by WST8 assay; details: MV4-11, 96 h
[7] = molecular target: T1, von Hippel-Lindau disease tumor suppressor/Tyrosine-protein phosphatase non-receptor type 11; experiment: Protac activity at VHL1/SHP2 in human MV4-11 cells assessed as induction of SHP2 degradation at 0.1 uM measured after 24 hrs by Western blot analysis relative to control; format: cell-based
How it was run: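 MV4;11 cells in IMDM + 10% FBS were exposed to degrader for 24 h. SHP2 was quantified by Western blot densitometry, with background-subtracted band divided by net GAPDH loading-control band. Average of three independent experiments.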
Target sequence in this assay (P40337 whole entry partner, one chain of several): as above

[8] = Aqueous solubility of the compound; format: physicochemical; details: buffer
[9] = molecular target: T1, von Hippel-Lindau disease tumor suppressor/Tyrosine-protein phosphatase non-receptor type 11; experiment: Protac activity at VHL1/SHP2 in human KYSE520 cells assessed as induction of SHP2 degradation at 1 uM measured after 6 hrs by Western blot analysis relative to control; format: cell-based
How it was run: (§3)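 KYSE520 cells in RPMI 1640 + 10% FBS, 37 °C, 5% CO2, were exposed to degrader for 6 h. SHP2 was measured by Western blot and densitometry, with background-subtracted band normalized to net GAPDH band. Values are the average of three independent experiments.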

[10] = molecular target: T1, von Hippel-Lindau disease tumor suppressor/Tyrosine-protein phosphatase non-receptor type 11; experiment: Protac activity at VHL1/SHP2 in human MV4-11 cells assessed as induction of SHP2 degradation at 100 nM measured after 4 to 8 hrs by Western blot analysis; format: cell-based; how it was run: as §2
[11] = molecular target: T1, von Hippel-Lindau disease tumor suppressor/Tyrosine-protein phosphatase non-receptor type 11; experiment: Protac activity at VHL1/SHP2 in human KYSE520 cells assessed as induction of SHP2 degradation at 0.1 uM measured after 6 hrs by Western blot analysis relative to control; format: cell-based; how it was run: as §3
KYSE-520 cell line [12] = experiment: Potency index, ratio of SHP099 IC50 to test compound IC50 for growth inhibition of human KYSE520 cells; format: functional
[13] = molecular target: T1, von Hippel-Lindau disease tumor suppressor/Tyrosine-protein phosphatase non-receptor type 11; experiment: Protac activity at VHL1/SHP2 in human KYSE520 cells assessed as reduction in ERK phosphorylation at 100 nM measured after 48 hrs by Western blot analysis; format: cell-based
[14] = molecular target: T1, von Hippel-Lindau disease tumor suppressor/Tyrosine-protein phosphatase non-receptor type 11; experiment: Protac activity at VHL1/SHP2 in human KYSE520 cells assessed as induction of SHP2 degradation at 0.1 uM measured after 3 hrs in presence of E1 inhibitor MLN4924 by Western blot analysis; format: cell-based; how it was run: as §1
[15] = molecular target: T1, von Hippel-Lindau disease tumor suppressor/Tyrosine-protein phosphatase non-receptor type 11; experiment: Protac activity at VHL1/SHP2 in human MV4-11 cells assessed as induction of SHP2 degradation measured after 12 hrs by Western blot analysis; format: cell-based
How it was run: (§4)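 Dose–response: KYSE520 (RPMI 1640) or MV4;11 (IMDM) cells, with 10% FBS, were treated across a concentration range for 12 h. SHP2 was measured by Western blot and densitometry, normalized to GAPDH band density.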

[16] = molecular target: T1, von Hippel-Lindau disease tumor suppressor/Tyrosine-protein phosphatase non-receptor type 11; experiment: Protac activity at VHL1/SHP2 in human KYSE520 cells assessed as reduction in ERK phosphorylation measured after 48 hrs by Western blot analysis; format: cell-based
[17] = molecular target: T1, von Hippel-Lindau disease tumor suppressor/Tyrosine-protein phosphatase non-receptor type 11; experiment: Protac activity at VHL1/SHP2 in human KYSE520 cells assessed as induction of SHP2 degradation measured after 12 hrs by Western blot analysis; format: cell-based; how it was run: as §4
[18] = molecular target: T2, Tyrosine-protein phosphatase non-receptor type 11 (Homo sapiens) (UniProt Q06124); experiment: Inhibition of SHP2 in human MV4-11 cells assessed as reduction in ERK phosphorylation at >3000 nM measured after 48 hrs by Western blot analysis relative to control; format: cell-based
T2 sequence (whole entry): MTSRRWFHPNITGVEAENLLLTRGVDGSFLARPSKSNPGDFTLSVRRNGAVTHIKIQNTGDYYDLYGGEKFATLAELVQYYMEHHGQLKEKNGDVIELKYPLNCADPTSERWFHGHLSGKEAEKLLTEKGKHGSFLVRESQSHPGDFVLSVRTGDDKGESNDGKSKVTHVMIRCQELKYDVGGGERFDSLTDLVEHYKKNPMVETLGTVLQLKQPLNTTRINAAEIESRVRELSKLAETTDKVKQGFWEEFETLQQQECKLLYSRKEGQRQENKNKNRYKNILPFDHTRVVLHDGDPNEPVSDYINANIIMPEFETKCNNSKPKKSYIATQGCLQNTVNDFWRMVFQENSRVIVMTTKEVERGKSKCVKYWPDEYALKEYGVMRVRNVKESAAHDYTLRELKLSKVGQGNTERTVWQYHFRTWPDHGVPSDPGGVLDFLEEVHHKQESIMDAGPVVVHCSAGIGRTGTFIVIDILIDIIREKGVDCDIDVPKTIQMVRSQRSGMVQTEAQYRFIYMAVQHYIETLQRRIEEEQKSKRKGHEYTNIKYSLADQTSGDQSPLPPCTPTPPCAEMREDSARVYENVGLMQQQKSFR

[19] = molecular target: T1, von Hippel-Lindau disease tumor suppressor/Tyrosine-protein phosphatase non-receptor type 11; experiment: Protac activity at VHL1/SHP2 in human MV4-11 cells assessed as reduction in ERK phosphorylation measured after 48 hrs by Western blot analysis; format: cell-based
KYSE-520 cell line [20] = experiment: Growth inhibition of human KYSE520 cells measured after 4 days by WST8 assay; details: KYSE-520, 96 h
[21] = molecular target: T1, von Hippel-Lindau disease tumor suppressor/Tyrosine-protein phosphatase non-receptor type 11; experiment: Protac activity at VHL1/SHP2 in human KYSE520 cells assessed as induction of SHP2 degradation at 0.1 uM measured after 3 hrs in presence of proteasome inhibitor MG132 by Western blot analysis; format: cell-based; how it was run: as §1
MV4-11 [22] = experiment: Potency index, ratio of SHP099 IC50 to test compound IC50 for growth inhibition of human MV4-11 cells; format: functional

Cc1ncsc1-c1ccc([C@H](C)NC(=O)[C@@H]2C[C@@H](O)CN2C(=O)[C@@H](NC(=O)CCCCCCCCN2CCN(C(=O)CCC(=O)Nc3cccc(Sc4ncc(N5CCC(C)(N)CC5)nc4N)c3Cl)CC2)C(C)(C)C)cc1 (single isomer, unassigned)
Activity [1]: inactive
Activity [2]: 100%
Activity [3]: inactive
Activity [4]: Active
Activity [5]: 100%
IC50 (MV4-11 [6]): 9.9 nM
Activity [7]: > 95%
solubility [8]: Soluble
Activity [9]: > 95%
Activity [10]: Active
Activity [11]: > 95%
Ratio IC50 (KYSE-520 cell line [12]): 28
Activity [13]: Active
Activity [14]: inactive
Activity [15]: Dose-dependent effect
DC50 [15]: 2.6 nM
Activity [16]: Dose-dependent effect
Activity [17]: Dose-dependent effect
DC50 [17]: 6 nM
inhibition [18]: 100%
Activity [19]: Dose-dependent effect
IC50 (KYSE-520 cell line [20]): 660 nM
Activity [21]: inactive
Ratio IC50 (MV4-11 [22]): 100
